Article PMC3139720 (Proteins, 2011)
Several values for one entry are separate records, joined by “and”; a condition that tells them apart may be missing. Equal values may be shown once. Read-outs that look alike come from different tables or passages of the source. Marks after values point to notes of the source that are not given here.

Assays:
[1] = Practical properties of thiol-reactive probes; type: physicochemical; settings: data not shown
physchem = settings: apparent pKa of L-GSH
[2] = reaction of ABD with L-GSH; for Ea/R: Arrhenius fit
[3] = fQCR: ABD labeling of a single buried cysteine over a temperature gradient; type: physicochemical
Outline: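 Purified single-buried-cysteine variant at 5-10 μM in 25 mM potassium phosphate, 100 mM KCl, pH 7, with TCEP. Final ABD at least 10-fold over protein. Parallel reactions run across a gradient thermocycler and quenched after fixed Δt by rapid cooling or acid. Fluorescence relative to RFUmax (400-2000 μM ABD) gives fractional labeling. Probe-concentration slices test EX2. ΔCp fixed at 3.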

[4] = Thermal unfolding monitored by circular dichroism at 222 nm; type: physicochemical; settings: pH 7, CD signal at 222 nm, fit of Eq. 1
Outline: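 His-tagged variants, Ni-affinity purified and buffer-exchanged. Protein at 3 μM in 25 mM potassium phosphate, 100 mM KCl, pH 7. CD signal at 222 nm recorded as a function of temperature. Apparent Tm obtained by fitting Eq. 1.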

[5] = fQCR ligand binding: RBP.A188C in absence and presence of D-ribose; settings: for Δ^apoGU: absence of ligand; for Tm / ΔHm: free energy profile; for Kd: ligand ribose, from ΔΔGU (Eq. 17)
Outline: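 RBP.A188C at 5 μM with 400 μM ABD and 50 μM TCEP (final) in 25 mM potassium phosphate, 100 mM KCl, pH 7, without or with 20 μM ligand. Samples incubated 10 min across a gradient thermocycler, then fluorescence read at 30°C (ex 405, em 465 nm). Fractional labeling converted to free-energy profiles. KD derived versus temperature and free ligand concentration via Eq. 17.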

[6] = Δt 300 s, [ABD] 500 μM, PHERAstar FS microplate reader (Fig. 7)
[7] = absence of ribose (Fig. 6B inset)
[8] = presence of 20 μM ribose (Fig. 6B inset)

Molecule: CCN(CC)c1ccc2c(C)c(-c3ccc(N4C(=O)C=CC4=O)cc3)c(=O)oc2c1 [CPM, N-[4-(7-diethylamino-4-methyl-3-coumarinyl)phenyl]maleimide]
- solubility [1]: limited
- spontaneous hydrolysis [1]: high rate of spontaneous hydrolysis that is strongly temperature dependent

Molecule: N[C@@H](CCC(=O)N[C@@H](CS)C(=O)NCC(=O)O)C(=O)O [L-GSH, reduced glutathione]
- pKa (physchem): 8.03 ± 0.01

Molecule: NS(=O)(=O)c1ccc(F)c2nonc12 [ABD, 4-(aminosulfonyl)-7-fluoro-2,1,3-benzoxadiazole]
- lnA, average value and standard error ([2]; over pH 6-8.5): 27.3 ± 0.3
- Ea/R ([2]; pH 6 (by order of symbols)): -9300 ± 200 K
- Ea/R ([2]; pH 7 (by order of symbols)): -8300 ± 200 K
- Ea/R ([2]; pH 8 (by order of symbols)): -7800 ± 200 K
- Ea/R ([2]; pH 8.5 (by order of symbols)): -7400 ± 200 K

B1: RBP.L61C: E. coli ribose-binding protein variant engineered to contain a single, buried cysteine (L61C), C-terminal … tag (protein, UniProt P02925 26-296, looked up, variant L61C)
Ribose import binding protein …: KDTIALVVSTLNNPFFVSLKDGAQKEADKLGYNLVVLDSQNNPAKELANVQDLTVRGTKICLINPTDSDAVGNAVKMANQANIPVITLDRQATKGEVVSHIASDNVLGGKIAGDYIAKKAGEGAKVIELQGIAGTSAARERGEGFQQAVAAHKFNVLASQPADFDRIKGLNVMQNLLTAHPDVQAVFAQNDEMALGALRALQTAGKSDVMVVGFDGTPDGEKAVNDGKLAATIAQLPDQIGAKGVETADKVLKGEKVQAKYPVDLKLVVKQ
modifications: C-terminal … tag
- Tm ([3]; summary line, quantified graphically): 53 ± 1 ^c °C
- ~kclose at Tm ([3]; Δt 300 s, [ABD] 100 μM): < 2 × 10^-2 ^e s^-1
- ~kclose at Tm ([3]; Δt 300 s, [ABD] 200 μM): < 2 × 10^-2 ^e s^-1
- ~kclose at Tm ([3]; Δt 300 s, [ABD] 400 μM): < 2 × 10^-2 ^e s^-1
- Tm ([3]; Δt 300 s, [ABD] 400 μM, quantified graphically (non-EX2)): 53 ± 1 ^c °C
- ~kclose at Tm ([3]; Δt 300 s, [ABD] 600 μM): < 2 × 10^-2 ^e s^-1
- Tm ([3]; Δt 300 s, [ABD] 600 μM, quantified graphically (non-EX2)): 53 ± 1 ^c °C
- ~kclose at Tm ([3]; Δt 300 s, [ABD] 800 μM): < 2 × 10^-2 ^e s^-1
- Tm ([3]; Δt 300 s, [ABD] 800 μM, quantified graphically (non-EX2)): 53 ± 1 ^c °C
- ~kclose at Tm ([3]; Δt 300 s, [ABD] 1200 μM): < 2 × 10^-2 ^e s^-1
- Tm ([3]; Δt 300 s, [ABD] 1200 μM, quantified graphically (non-EX2)): 53 ± 1 ^c °C
- apparent Tm [4]: 53 ± 1 °C

B2: RBP.A188C: E. coli ribose-binding protein variant engineered to contain a single, buried cysteine (A188C), C-terminal … tag (protein, UniProt P02925 26-296, looked up, variant A188C)
Ribose import binding protein …: KDTIALVVSTLNNPFFVSLKDGAQKEADKLGYNLVVLDSQNNPAKELANVQDLTVRGTKILLINPTDSDAVGNAVKMANQANIPVITLDRQATKGEVVSHIASDNVLGGKIAGDYIAKKAGEGAKVIELQGIAGTSAARERGEGFQQAVAAHKFNVLASQPADFDRIKGLNVMQNLLTAHPDVQAVFCQNDEMALGALRALQTAGKSDVMVVGFDGTPDGEKAVNDGKLAATIAQLPDQIGAKGVETADKVLKGEKVQAKYPVDLKLVVKQ
modifications: C-terminal … tag
- Ea/R ([3]; average value): -8140 ^a K
- Tm ([3]; Δt 300 s, [ABD] 200 μM): 56 ± 1 °C
- Ea/R ([3]; Δt 300 s, [ABD] 200 μM, pH 7): -8163 ± 6 K
- Ea/R ([3]; Δt 300 s, [ABD] 400 μM, pH 7): -8110 ± 14 K
- Tm [3, 6]: 56 ± 1 ^f °C
- ΔHm [3, 6]: 123 ± 16 ^f kcal/mol and 112 ± 5 ^f kcal/mol
- ΔHm ([3]; Δt 300 s, [ABD] 800 μM, ΔCp fixed at 3): 121 ± 4 kcal/mol
- ~kclose at Tm ([3]; Δt 300 s, [ABD] 1600 μM): ~0.04 s⁻¹
- ΔHm ([3]; Δt 300 s, [ABD] 1600 μM, ΔCp fixed at 3): 117 ± 8 kcal/mol
- Tm ([3]; Δt 600 s, [ABD] 200 μM): 56 ± 1 °C
- Tm ([3]; Δt 600 s, [ABD] 400 μM): 56 ± 1 °C
- ΔHm ([3]; Δt 600 s, [ABD] 800 μM, ΔCp fixed at 3): 128 ± 3 kcal/mol
- Tm ([3]; Δt 600 s, [ABD] 1200 μM): 58 ± 1 °C
- ~kclose at Tm ([3]; Δt 600 s, [ABD] 1200 μM): ~0.04 s⁻¹
- ΔHm ([3]; Δt 600 s, [ABD] 1200 μM, ΔCp fixed at 3): 125 ± 5 kcal/mol
- Tm ([3]; Δt 600 s, [ABD] 1600 μM): 58 ± 1 °C
- ~kclose at Tm ([3]; Δt 600 s, [ABD] 1600 μM): ~0.04 s⁻¹
- ΔHm ([3]; Δt 600 s, [ABD] 1600 μM, ΔCp fixed at 3): 121 ± 4 kcal/mol
- apparent Tm [4]: 56 ± 1 °C
- Δ^apoGU ([5]; 46 °C): 3.7 kcal/mol
- Δ^apoGU ([5]; 48 °C): 3.0 kcal/mol
- Δ^apoGU ([5]; 50 °C): 2.3 kcal/mol
- Δ^apoGU ([5]; 52 °C): 1.6 kcal/mol
- Δ^apoGU ([5]; 54 °C): 0.9 kcal/mol
- Δ^apoGU ([5]; 56 °C): 0.1 kcal/mol
- Tm [5, 7]: 57 ± 1 °C
- ΔHm [5, 7]: 138 ± 1 kcal/mol
- Tm [5, 8]: 59 ± 1 °C
- ΔHm [5, 8]: 160 ± 8 kcal/mol
- Kd ([5]; 46 °C): 1.2 µM
- Kd ([5]; 48 °C): 1.4 µM
- Kd ([5]; 50 °C): 1.7 µM
- Kd ([5]; 52 °C): 2 µM
- Kd ([5]; 54 °C): 2.3 µM
- Kd ([5]; 56 °C): 2.7 µM
